In ChEMBL document CHEMBL1150828, “Antimalarial, cytotoxic, and antifungal alkaloids from Duguetia hadrantha” (J Nat Prod, 2001):
Values after ≈ are worked out from the molar mass of the structure shown. Active and inactive are the calls of the source. No cut-off for these calls is given here.

What was measured:
[1] = system: Plasmodium falciparum; test: Antimalarial activity after 48 hrs against chloroquine-resistant Plasmodium falciparum W2 as LDH activity by Makler method; type: functional, organism-based; settings: W2, 48 h
Method in brief: (§1)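 Parasite lactate dehydrogenase (pLDH) assay adapted from Makler, run in 96-well microplates on two P. falciparum clones, W-2 and D-6 (D-6 chloroquine-sensitive). Chloroquine and artemisinin were positive controls, with DMSO as the vehicle control.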

[2] = Selectivity index, ratio of IC50 of african green monkey (Cercopithecus aethiops) Vero cells to IC50 for chloroquine-resistant Plasmodium falciparum W2; type: toxicity, cell-based; settings: read-out: Ratio IC50
[3] = system: Plasmodium falciparum; test: Antimalarial activity after 48 hrs against chloroquine-sensitive Plasmodium falciparum D6 as LDH activity by Makler method; type: functional, organism-based; settings: D6, 48 h; method in brief: as §1
[4] = Selectivity index, ratio of IC50 of african green monkey (Cercopithecus aethiops) Vero cells to IC50 for chloroquine-sensitive Plasmodium falciparum D6; type: toxicity, cell-based; settings: read-out: Ratio IC50
[5] = system: SK-MEL; test: Cytotoxicity against human SK-MEL cells after 2 to 7 days by neutral red assay; type: functional, cell-based
[6] = system: KB; test: Cytotoxicity against human KB cells after 2 to 7 days by neutral red assay; type: functional, cell-based
[7] = system: BT-549; test: Cytotoxicity against human BT549 cells after 2 to 7 days by neutral red assay; type: functional, cell-based
[8] = system: SK-OV-3; test: Cytotoxicity against human SKOV3 cells after 2 to 7 days by neutral red assay; type: functional, cell-based
[9] = system: Candida albicans; test: Antifungal activity against Candida albicans B311 after 48 hrs by modified well microplate assay; type: functional, organism-based; settings: B311, 48 h
Method in brief: (§2)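 ATCC strains (C. albicans B311 #90028, C. neoformans #90113, S. aureus #6535, MRSA #33591) were tested in a modified 96-well microplate protocol. […] Amphotericin B and rifampin served as positive controls and DMSO as the negative control.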

[10] = system: Cryptococcus neoformans; test: Antifungal activity against Cryptococcus neoformans ATCC 90113 after 48 hrs by modified well microplate assay; type: functional, organism-based; method in brief: as §2
[11] = system: Staphylococcus aureus; test: Antibacterial activity against Staphylococcus aureus ATCC 6535 after 48 hrs by modified well microplate assay; type: functional, organism-based; method in brief: as §2
[12] = system: Staphylococcus aureus; test: Antibacterial activity against methicillin-resistant Staphylococcus aureus ATCC 33591 after 48 hrs by modified well microplate assay; type: functional, organism-based; method in brief: as §2
[13] = system: Cryptococcus neoformans; test: Antifungal activity against Cryptococcus neoformans ATCC 90113; type: functional
[14] = biological target: Intercellular adhesion molecule (ICAM-1), Integrin alpha-L/beta-2 (Homo sapiens) (UniProt P20701+P05362+P05107); test: Inhibition of LFA1/ICAM1-mediated aggregation of TPA-stimulated human HL60 cells pretreated 10 mins before TPA challenge measured after 16 hrs of PMA addition by microscopy; type: cell-based; settings: HL-60
Method in brief: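 HL-60 cells at 1 × 10^6 cells/mL preincubated 10 min with sample, then PMA 10 ng/mL added; plates kept in CO2 incubator and aggregation scored microscopically 16 h after PMA; MIC reported; cytochalasin B, anti-LFA-1 and anti-ICAM-1 antibodies as positive controls.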

[15] = Specific index, ratio of IC50 for human HL60 cells to MIC for LFA1/ICAM1 mediated aggregation in TPA-stimulated human HL60 cells; type: functional, HL-60
Method in brief: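 Ratio of XTT IC50 in HL-60 cells (4 h XTT-PMS read after the aggregation assay) to the microscopic aggregation MIC of PMA (10 ng/mL)-stimulated HL-60 cells scored 16 h after PMA.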

[16] = system: HL-60; test: Cytotoxicity against human HL60 cells after 16 hrs by XTT/PMS assay; settings: HL-60, 16 h
[17] = system: Plasmodium falciparum; test: Antimalarial activity against chloroquine-resistant Plasmodium falciparum W2; type: functional, organism-based
Method in brief: (§3)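 In vitro antimalarial screen using the parasite lactate dehydrogenase (pLDH) assay, adapted from Makler et al. and run in 96-well microplates. Two P. falciparum clones were tested: W-2 (chloroquine-resistant) and D-6 (chloroquine-sensitive). Chloroquine and artemisinin served as positive controls and DMSO as the vehicle (negative) control. IC50 values were reported.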

[18] = system: Plasmodium falciparum; test: Antimalarial activity against chloroquine-sensitive Plasmodium falciparum D6; type: functional, organism-based; method in brief: as §3
[19] = biological target: Intercellular adhesion molecule (ICAM-1), Integrin alpha-L/beta-2 (Homo sapiens, UniProt P05107+P05362+P20701); test: Inhibition of LFA1/ICAM1-mediated CFSE-labeled TPA-stimulated human HL60 cell adhesion to ICAM1 expressing human HeLa cells after 45 mins by fluorescence analysis; type: cell-based
Sequence of Intercellular adhesion molecule (ICAM-1), Integrin alpha-L/beta-2 (P20701 whole entry): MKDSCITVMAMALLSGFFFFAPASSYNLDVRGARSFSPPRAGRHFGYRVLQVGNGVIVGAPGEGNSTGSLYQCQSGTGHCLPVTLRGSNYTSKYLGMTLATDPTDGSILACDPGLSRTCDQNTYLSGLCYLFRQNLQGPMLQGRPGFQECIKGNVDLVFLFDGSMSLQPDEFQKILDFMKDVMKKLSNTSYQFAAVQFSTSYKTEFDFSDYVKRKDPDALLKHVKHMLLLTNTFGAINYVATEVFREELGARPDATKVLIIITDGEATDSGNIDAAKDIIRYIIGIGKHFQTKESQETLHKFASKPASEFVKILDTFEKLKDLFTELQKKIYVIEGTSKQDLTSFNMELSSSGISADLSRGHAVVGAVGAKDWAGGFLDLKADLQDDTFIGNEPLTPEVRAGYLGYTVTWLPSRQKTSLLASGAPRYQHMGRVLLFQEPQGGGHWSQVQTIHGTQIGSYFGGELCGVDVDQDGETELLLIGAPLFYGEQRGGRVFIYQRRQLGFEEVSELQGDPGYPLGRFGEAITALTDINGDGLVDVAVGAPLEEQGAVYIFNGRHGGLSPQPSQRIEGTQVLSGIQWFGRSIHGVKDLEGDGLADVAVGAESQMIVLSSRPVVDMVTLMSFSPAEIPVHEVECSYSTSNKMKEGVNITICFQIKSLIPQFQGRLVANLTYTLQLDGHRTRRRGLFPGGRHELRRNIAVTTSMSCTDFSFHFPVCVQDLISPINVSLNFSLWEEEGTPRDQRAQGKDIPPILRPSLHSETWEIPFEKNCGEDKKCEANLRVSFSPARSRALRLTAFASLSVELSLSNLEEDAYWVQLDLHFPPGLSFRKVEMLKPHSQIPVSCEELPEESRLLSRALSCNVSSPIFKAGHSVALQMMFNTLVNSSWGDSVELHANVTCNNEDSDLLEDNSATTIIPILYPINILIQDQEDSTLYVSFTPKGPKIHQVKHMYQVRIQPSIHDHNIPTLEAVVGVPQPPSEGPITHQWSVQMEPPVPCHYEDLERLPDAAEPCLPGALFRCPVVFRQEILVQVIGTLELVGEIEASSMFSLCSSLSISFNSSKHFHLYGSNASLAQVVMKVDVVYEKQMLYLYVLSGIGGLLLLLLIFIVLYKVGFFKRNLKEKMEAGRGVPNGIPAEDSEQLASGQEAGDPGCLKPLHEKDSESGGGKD
Sequence of Intercellular adhesion molecule (ICAM-1), Integrin alpha-L/beta-2 (P05362 whole entry): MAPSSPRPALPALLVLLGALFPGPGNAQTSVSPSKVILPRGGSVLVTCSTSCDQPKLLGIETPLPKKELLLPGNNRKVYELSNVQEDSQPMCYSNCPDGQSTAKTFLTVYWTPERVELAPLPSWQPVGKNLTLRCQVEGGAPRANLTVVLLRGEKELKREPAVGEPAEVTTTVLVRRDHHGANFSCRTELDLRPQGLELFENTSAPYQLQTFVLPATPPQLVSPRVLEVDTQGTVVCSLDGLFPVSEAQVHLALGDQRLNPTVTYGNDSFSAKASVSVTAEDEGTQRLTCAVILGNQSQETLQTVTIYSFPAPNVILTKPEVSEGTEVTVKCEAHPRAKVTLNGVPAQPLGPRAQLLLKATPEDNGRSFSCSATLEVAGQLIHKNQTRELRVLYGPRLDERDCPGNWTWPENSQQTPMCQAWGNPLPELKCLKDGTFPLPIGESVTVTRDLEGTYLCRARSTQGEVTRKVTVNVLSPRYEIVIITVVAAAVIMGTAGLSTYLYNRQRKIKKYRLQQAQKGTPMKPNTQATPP
Sequence of Intercellular adhesion molecule (ICAM-1), Integrin alpha-L/beta-2 (P05107 whole entry): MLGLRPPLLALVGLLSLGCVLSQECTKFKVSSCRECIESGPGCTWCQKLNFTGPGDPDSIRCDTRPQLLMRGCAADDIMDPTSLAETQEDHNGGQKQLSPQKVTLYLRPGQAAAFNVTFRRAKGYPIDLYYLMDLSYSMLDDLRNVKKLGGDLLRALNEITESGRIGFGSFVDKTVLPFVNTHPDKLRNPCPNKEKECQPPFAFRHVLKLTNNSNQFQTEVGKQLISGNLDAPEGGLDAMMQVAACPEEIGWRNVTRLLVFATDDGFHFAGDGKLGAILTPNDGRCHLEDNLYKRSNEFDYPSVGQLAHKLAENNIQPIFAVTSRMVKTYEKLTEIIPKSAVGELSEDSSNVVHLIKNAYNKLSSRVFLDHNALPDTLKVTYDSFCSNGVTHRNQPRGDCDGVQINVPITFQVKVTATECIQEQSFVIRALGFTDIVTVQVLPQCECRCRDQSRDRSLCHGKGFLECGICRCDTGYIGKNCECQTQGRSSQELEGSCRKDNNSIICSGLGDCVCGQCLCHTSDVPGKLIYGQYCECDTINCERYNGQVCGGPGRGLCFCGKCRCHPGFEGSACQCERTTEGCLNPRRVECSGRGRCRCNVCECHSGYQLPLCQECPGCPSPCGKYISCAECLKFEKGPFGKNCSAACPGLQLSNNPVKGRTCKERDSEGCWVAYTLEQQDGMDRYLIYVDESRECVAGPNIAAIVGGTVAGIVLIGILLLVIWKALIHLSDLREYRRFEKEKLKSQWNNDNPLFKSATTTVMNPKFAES
Method in brief: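 CFSE-labelled HL-60 cells plus sample added onto confluent ICAM-1-expressing HeLa monolayers with PMA 50 ng/mL; 45 min at 37 °C in CO2 incubator; nonadherent cells washed off, remainder lysed in 1% Triton X-100; fluorescence at ex 496/em 519 nm; anti-ICAM-1 antibody and cytochalasin B positive controls.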

[20] = Specific index, ratio of IC50 for human HL60 cells to IC50 for LFA1/ICAM1-mediated CFSE-labeled TPA-stimulated human HL60 cell adhesion to ICAM1 expressing human HeLa cells
Method in brief: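 Index = HL-60 XTT IC50 / adhesion IC50. XTT: HL-60 at 1 × 10^6 cells/mL, sample 10 min, then PMA 10 ng/mL for 16 h; then XTT 1 mg/mL with 25 µM PMS for 4 h at 37 °C, A450 (ref 630). Adhesion: CFSE-labeled HL-60 on confluent HeLa monolayers, PMA 50 ng/mL, 45 min at 37 °C; nonadherent cells washed off, remainder lysed in 1% Triton X-100, fluorescence ex 496/em 519 nm.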

[21] = system: Candida albicans; test: Antifungal activity against Candida albicans B311; type: functional
[22] = Cryptococcus neoformans, ATCC 90113, 48 h
[23] = Cryptococcus neoformans, ATCC 90113, 48 h, read-out: IC50
[24] = Staphylococcus aureus, ATCC 6535, 48 h
[25] = Staphylococcus aureus, ATCC 6535, 48 h, read-out: IC50
[26] = Staphylococcus aureus, ATCC 33591, 48 h, read-out: IC50
[27] = Homo sapiens, KB, read-out: IC50
[28] = Homo sapiens, BT-549, read-out: IC50
[29] = Staphylococcus aureus, ATCC 33591, 48 h

Row | SMILES | IC50 [1] | selectivity ratio [2] | IC50 [3] | selectivity ratio [4] | IC50 [5] | IC50 [8] | IC50 [9] | MIC [9] | IC50 [10, 23] | MIC [14] | IC50 [16] | IC50 [6, 27] | IC50 [7, 28] | further results
1 | COc1cnc2c3c(nccc13)C(=O)c1ccccc1-2 | 0.095 µg/mL (≈ 0.362 µM) | > 50 | 0.28 µg/mL (≈ 1.07 µM) | > 17 | > 10 µg/mL | > 10 µg/mL | 3 µg/mL (≈ 11.4 µM) | 20 µg/mL (≈ 76.3 µM) | 0.65 µg/mL (≈ 2.48 µM) | 12.5 µg/mL (≈ 47.7 µM) | 7.2 µg/mL (≈ 27.5 µM) | – | – | IC50 ([6]; kb): Not Active; IC50 ([7]; bt-549): Not Active; MIC [10, 22]: 3.12 µg/mL (≈ 11.9 µM); MIC [11, 24]: 25 µg/mL (≈ 95.3 µM); IC50 [11, 25]: 15 µg/mL (≈ 57.2 µM); IC50 [12, 26]: 20 µg/mL (≈ 76.3 µM); MIC [13]: 0.78 µg/mL (≈ 2.97 µM); Ratio [15]: 0.6
2 | COc1c2c3c(ccnc3c3ccccc13)C(=O)C(=O)N2C | 0.28 µg/mL (≈ 0.958 µM) | > 17 | 0.55 µg/mL (≈ 1.88 µM) | > 8.7 | 2 µg/mL (≈ 6.84 µM) | 5 µg/mL (≈ 17.1 µM) | 9 µg/mL (≈ 30.8 µM) | 50 µg/mL (≈ 171 µM) | 50 µg/mL (≈ 171 µM) | – | – | > 10 µg/mL | > 10 µg/mL | IC50 [11]: Not Active; MIC [11]: inactive; IC50 [12]: Not Active; MIC [12]: inactive
3 | C[C@@H]1[C@H](O)[C@@H](C)/C=C/C=C/C=C/C=C/C=C/C=C/C=C/[C@H](O[C@@H]2O[C@H](C)[C@@H](O)[C@H](N)[C@@H]2O)C[C@@H]2O[C@](O)(C[C@@H](O)C[C@@H](O)[C@H](O)CC[C@@H](O)C[C@@H](O)CC(=O)O[C@H]1C)C[C@H](O)[C@H]2C(=O)O [AMPHOTERICIN B] | – | – | – | – | – | – | 0.011 µg/mL (≈ 0.0119 µM) | 0.02 µg/mL (≈ 0.0216 µM) | 0.045 µg/mL (≈ 0.0487 µM) | – | – | – | – | MIC [10, 22]: 0.156 µg/mL (≈ 0.169 µM); IC50 [11]: Not Active; MIC [11]: inactive; IC50 [12]: Not Active; MIC [12]: inactive
4 | C[C@@H]1CC[C@H]2[C@@H](C)C(=O)O[C@@H]3O[C@@]4(C)CC[C@@H]1[C@]32OO4 [ARTEMISININ] | 0.0044 µg/mL (≈ 0.0156 µM) | > 1080 | 0.005 µg/mL (≈ 0.0177 µM) | > 952 | – | – | – | – | – | – | – | – | – | IC50 [17]: 0.0005 µg/mL (≈ 0.00177 µM); IC50 [18]: 0.0018 µg/mL (≈ 0.00638 µM)
5 | C=C1[C@@H](C)[C@H]2[C@H](Cc3ccccc3)NC(=O)[C@]23OC(=O)/C=C/[C@H](O)CCC[C@@H](C)C/C=C/[C@H]3[C@@H]1O [CYTOCHALASIN B] | – | – | – | – | – | – | – | – | – | 0.39 µg/mL (≈ 0.813 µM) | > 30 µg/mL | – | – | Ratio [15]: 76.9; IC50 [19]: 521 nM; Ratio IC50 [20]: >120
6 | COc1cccc2c1C(=O)c1c(O)c3c(c(O)c1C2=O)C[C@@](O)(C(=O)CO)C[C@@H]3O[C@H]1C[C@H](N)[C@H](O)[C@H](C)O1 [DOXORUBICIN] | – | – | – | – | < 1.1 µg/mL | < 1.1 µg/mL | – | – | – | – | – | < 1.1 µg/mL | < 1.1 µg/mL | –
7 | O=c1[nH]cc(F)c(=O)[nH]1 [FLUOROURACIL] | – | – | – | – | 6.3 µg/mL (≈ 48.4 µM) | > 10 µg/mL | – | – | – | – | – | > 10 µg/mL | – | IC50 ([7]; bt-549): Not Active
8 | COc1ccc2c(OC)c3c4c(ccnc4c2c1)C(=O)C(=O)N3C [HADRANTHINE A] | 0.12 µg/mL (≈ 0.372 µM) | > 40 | 0.12 µg/mL (≈ 0.372 µM) | > 40 | > 10 µg/mL | > 10 µg/mL | 4.5 µg/mL (≈ 14 µM) | 20 µg/mL (≈ 62.1 µM) | – | – | – | – | > 10 µg/mL | IC50 ([6]; kb): Not Active; IC50 [10]: Not Active; MIC [10]: inactive; IC50 [11]: Not Active; MIC [11]: inactive; IC50 [12]: Not Active; MIC [12]: inactive
9 | COc1c2c3c(ccnc3c3ccccc13)C(=O)C(=O)N2 [HADRANTHINE B] | – | – | – | – | 3 µg/mL (≈ 10.8 µM) | 3.6 µg/mL (≈ 12.9 µM) | – | – | – | 4.2 µg/mL (≈ 15.1 µM) | > 12.5 µg/mL | 6.4 µg/mL (≈ 23 µM) | 6.6 µg/mL (≈ 23.7 µM) | Ratio IC50 [15]: 3
10 | CO[C@H]1/C=C/O[C@@]2(C)Oc3c(C)c(O)c4c(O)c(c(/C=N/N5CCN(C)CC5)c(O)c4c3C2=O)NC(=O)/C(C)=C\C=C\[C@H](C)[C@H](O)[C@@H](C)[C@@H](O)[C@@H](C)[C@H](OC(C)=O)[C@@H]1C [RIFAMPIN] | – | – | – | – | – | – | – | – | – | – | – | – | – | MIC [11, 24]: 0.02 µg/mL (≈ 0.0243 µM); IC50 [11, 25]: 0.01 µg/mL (≈ 0.0122 µM); MIC [12, 29]: 0.312 µg/mL (≈ 0.38 µM); IC50 [12, 26]: 0.0025 µg/mL (≈ 0.00304 µM)
11 | O=C1c2ccccc2-c2nccc3ccnc1c23 [SAMPANGINE] | 0.068 µg/mL (≈ 0.293 µM) | > 70 | 0.42 µg/mL (≈ 1.81 µM) | > 11 | 0.37 µg/mL (≈ 1.59 µM) | 4.1 µg/mL (≈ 17.7 µM) | 0.15 µg/mL (≈ 0.646 µM) | 0.39 µg/mL (≈ 1.68 µM) | 0.15 µg/mL (≈ 0.646 µM) | < 0.15 µg/mL | 2 µg/mL (≈ 8.61 µM) | 5.3 µg/mL (≈ 22.8 µM) | 6.4 µg/mL (≈ 27.6 µM) | MIC [10, 22]: 0.78 µg/mL (≈ 3.36 µM); IC50 [11, 25]: 5.5 µg/mL (≈ 23.7 µM); MIC [12, 29]: 12.5 µg/mL (≈ 53.8 µM); IC50 [12, 26]: 9 µg/mL (≈ 38.8 µM); MIC [21]: 1.56 µg/mL (≈ 6.72 µM); Ratio [15]: >13.3; IC50 [19]: > 43100 nM; Ratio IC50 [20]: <0.2
